Broadly, the IC50 is the concentration at which inhibition is half-maximal.

One series addresses T1, Toll-like receptor 8 (Homo sapiens, UniProt Q9NR97).
T1 sequence (Q9NR97 whole entry): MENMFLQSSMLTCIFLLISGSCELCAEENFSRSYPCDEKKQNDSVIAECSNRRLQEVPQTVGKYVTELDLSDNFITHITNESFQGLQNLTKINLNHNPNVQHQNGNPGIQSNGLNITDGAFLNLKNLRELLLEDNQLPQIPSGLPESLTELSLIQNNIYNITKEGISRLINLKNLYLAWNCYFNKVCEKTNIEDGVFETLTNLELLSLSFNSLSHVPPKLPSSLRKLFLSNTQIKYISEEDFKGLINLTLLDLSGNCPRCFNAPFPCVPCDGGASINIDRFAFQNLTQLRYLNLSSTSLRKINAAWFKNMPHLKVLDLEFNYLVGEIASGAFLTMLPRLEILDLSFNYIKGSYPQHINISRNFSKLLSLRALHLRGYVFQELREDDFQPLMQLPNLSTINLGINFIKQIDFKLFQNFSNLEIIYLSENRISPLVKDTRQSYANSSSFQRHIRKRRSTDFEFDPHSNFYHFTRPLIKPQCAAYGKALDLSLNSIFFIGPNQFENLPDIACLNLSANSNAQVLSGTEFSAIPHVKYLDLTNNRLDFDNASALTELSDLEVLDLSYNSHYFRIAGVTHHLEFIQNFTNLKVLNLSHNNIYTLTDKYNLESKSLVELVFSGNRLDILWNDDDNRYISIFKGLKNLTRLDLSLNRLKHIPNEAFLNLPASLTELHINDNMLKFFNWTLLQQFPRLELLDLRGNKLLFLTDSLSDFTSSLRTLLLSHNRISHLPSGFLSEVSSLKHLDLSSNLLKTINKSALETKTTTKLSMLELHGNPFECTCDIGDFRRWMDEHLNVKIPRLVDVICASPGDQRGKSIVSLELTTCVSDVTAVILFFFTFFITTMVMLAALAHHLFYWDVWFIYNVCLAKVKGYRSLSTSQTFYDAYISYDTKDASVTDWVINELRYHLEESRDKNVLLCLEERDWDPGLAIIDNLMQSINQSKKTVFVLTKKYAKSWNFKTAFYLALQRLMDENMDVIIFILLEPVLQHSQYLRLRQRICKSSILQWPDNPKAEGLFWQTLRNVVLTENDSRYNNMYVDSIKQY
Description: Inhibition of human TLR8 expressed in HEK-Blue cells assessed as inhibition of R848-induced NF-kappaB activation measured after 24 hrs by quanti-blue based SEAP reporter gene assay. It counts as cell-based. On the technique in general: Reporter assays use an easily measured gene product as a stand-in for the process of interest.

In series [1] the target is T2, Toll-like receptor 8 (Homo sapiens) (UniProt Q9NR97).
T2 sequence (whole entry): T1 sequence (Q9NR97 whole entry)
In words: Inhibition of TLR8 in human PBMC assessed as reduction in R848-induced TNFalpha production measured after 24 hrs by ELISA. A digest of the protocol: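 PBMCs from healthy donors isolated by density gradient centrifugation and cultured at once at 3 × 10⁶ cells/mL in RPMI 1640. Cells received R848 and varying compound concentrations for 24 h. Supernatants spun 10 min at 4 °C, frozen at −80 °C, and TNF-α measured by ELISA.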
In general terms: ELISA stands for enzyme-linked immunosorbent assay.

Series [2] deals with T2, Toll-like receptor 8 (Homo sapiens). In words: Inhibition of human TLR8 expressed in HEK-Blue cells assessed as inhibition of R848-induced TNFalpha mRNA level at 1 uM measured after 8 hrs by Trizol reagent based qRT-PCR analysis. It counts as cell-based. A digest of the protocol: (§1)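 RT-qPCR: HEK-Blue TLR8 cells seeded at 1 × 10⁶/well and grown 24 h, then switched to serum-free medium. Treated with R848 4 µg/mL ± compound 1 µM for 8 h. Total RNA extracted with TRIzol, reverse transcribed, TNF-α and IL-8 mRNA quantified. Three independent biological replicates, mean ± s.d.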

The target is the same in series [3]. Description: Inhibition of human TLR8 expressed in HEK-Blue cells assessed as inhibition of R848-induced IL-8 mRNA level at 1 uM measured after 8 hrs by Trizol reagent based qRT-PCR analysis. It counts as cell-based. A digest of the protocol:
as §1
On the technique in general: In qPCR the cycle at which signal appears reflects the starting amount.

The nature of series [4]: Cytotoxicity against HEK-Blue cells expressing human TLR8 assessed as reduction in cell viability measured after 24 hrs by CCK8 assay. It is filed as cell-based. A digest of the protocol:
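CCK-8 viability: compounds incubated 24 h at 37 °C with HEK-Blue TLR8 cells (4 × 10⁴ cells/well) or PBMCs (3 × 10⁶ cells/mL). CCK-8 was added at 1:10 for up to 2 h, then absorbance read at 450 nm. Values normalized to untreated cells as 100% survival.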

Calls of active or inactive are those of the source. No cut-off for these calls is given here.

`CSc1nnc(O)n1-c1ccc(Cl)cc1Cl`: at Toll-like receptor 8, the IC50 worked out at 9 µM.
The same measure, in the same setting: in the case of `CSc1nnc(CCCO)n1-c1cccnc1` it was greater than 20 µM; in that of `NC(=O)Sc1nnc(CCCO)n1-c1ccc(Cl)cc1Cl`, greater than 20 µM.
Regarding `OCCCc1nnc(S)n1-c1ccc(Cl)cc1Cl`, the inhibition result in series [1], in series [2] and in series [3] was “inactive” throughout. For the same molecule, on Toll-like receptor 8, the IC50 was greater than 20 µM.
As for `Cc1nc(-c2nnc(SCc3ccccc3)n2-c2cccc(F)c2)cs1`, the Activity entry in series [4] is recorded as “Non-Toxic”.
With `CSc1nnc(CCCO)n1C1CCCCC1`, at Toll-like receptor 8, the IC50 was greater than 20 µM.
As to `NC(=O)CSc1nnc(CCCO)n1-c1ccc(Cl)cc1Cl`, the IC50 at Toll-like receptor 8 is greater than 20 µM.
As for `CSc1nnc(CCCO)n1-c1ccc(Cl)cc1Cl`, the Activity entry in series [4] was “Non-Toxic”.
Same read-out and setting: in the case of `Fc1cccc(-n2c(SCc3c(Cl)cccc3Cl)nnc2C2CC2)c1` it was “Non-Toxic”.

Values taken from ChEMBL document CHEMBL4354873, “Rationally Designed Small-Molecule Inhibitors Targeting an Unconventional Pocket on the TLR8 Protein-Protein Interface” (J Med Chem, 2020).
